{"source": "ChEMBL document CHEMBL5724801", "about": "“EUbOPEN Chemogenomics Library - Multiplex” (2024)", "test_system": "Fibroblast", "assay": "Multiplex assay against human fibroblast", "assay_type": "toxicity, cell-based", "procedure,_shortened": "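At seeding, live cells were stained with Hoechst33342, BioTracker Green Microtubule Cytoskeleton Dye, MitoTracker Red and Annexin V Alexa Fluor 680. After compound addition they were imaged on a CQ1 microscope at 37°C and 5% CO2, and CellPathfinder machine-learning gating sorted them into Hoechst high-intensity objects or normal cells, with normal cells further split into healthy, pyknosed or fragmented nuclei and pyknosed cells into mitotic or apoptotic. Tubulin, mitochondrial-mass and membrane-permeability phenotypes are given as per cents of cells with healthy nuclei.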", "key": {"[1]": {"conditions": "12 h, 1 µM, compound concentration 1 uM"}, "[2]": {"conditions": "12 h, 10 µM, compound concentration 10 uM"}, "[3]": {"conditions": "24 h, 1 µM, compound concentration 1 uM"}, "[4]": {"conditions": "24 h, 10 µM, compound concentration 10 uM"}, "[5]": {"conditions": "48 h, 1 µM, compound concentration 1 uM"}, "[6]": {"conditions": "48 h, 10 µM, compound concentration 10 uM"}}, "note": "“And” between values parts separate entries of the source, which are not always exact repeats. Equal entries are not always repeated.", "data": [{"smiles": "CN1CCN(c2nc3cc(C(F)(F)F)ccc3n3cccc23)CC1.O=C(O)/C=C\\C(=O)O.O=C(O)/C=C\\C(=O)O", "values": [{"measurement": "Population Apoptotic (%)", "setting": "[1]", "result": "50% and 26%"}, {"measurement": "Population Fragmented Nuclei (%)", "setting": "[1]", "result": "18% and 24%"}, {"measurement": "Population Healthy Nuclei (%)", "setting": "[1]", "result": "71% and 46%"}, {"measurement": "Population Hoechst High Intensity Objects (%)", "setting": "[1]", "result": "0% and 6%"}, {"measurement": "Population Membrane Permeable-Phenotype (%)", "setting": "[1]", "result": "0% and 6%"}, {"measurement": "Population Mitochondria Different-Phenotype (%)", "setting": "[1]", "result": "5% and 4%"}, {"measurement": "Population Mitotic Cells (%)", "setting": "[1]", "result": "50% and 73%"}, {"measurement": "Population Normal (%)", "setting": "[1]", "result": "99% and 93%"}, {"measurement": "Population Tubulin-Different-Phenotype (%)", "setting": "[1]", "result": "27% and 47%"}, {"measurement": "Total Cell Count", "setting": "[1]", "result": "146 and 107"}, {"measurement": "Population Apoptotic (%)", "setting": "[2]", "result": "40% and 60%"}, {"measurement": "Population Fragmented Nuclei (%)", "setting": "[2]", "result": "29% and 35%"}, {"measurement": "Population Healthy Nuclei (%)", "setting": "[2]", "result": "59% and 41%"}, {"measurement": "Population Hoechst High Intensity Objects (%)", "setting": "[2]", "result": "2% and 4%"}, {"measurement": "Population Membrane Permeable-Phenotype (%)", "setting": "[2]", "result": "0% and 4%"}, {"measurement": "Population Mitochondria Different-Phenotype (%)", "setting": "[2]", "result": "25% and 38%"}, {"measurement": "Population Mitotic Cells (%)", "setting": "[2]", "result": "59% and 40%"}, {"measurement": "Population Normal (%)", "setting": "[2]", "result": "97% and 95%"}, {"measurement": "Population Pyknosed Nuclei (%)", "setting": "[2]", "result": "10% and 22%"}, {"measurement": "Population Tubulin-Different-Phenotype (%)", "setting": "[2]", "result": "69% and 85%"}, {"measurement": "Total Cell Count", "setting": "[2]", "result": "207 and 117"}, {"measurement": "Population Apoptotic (%)", "setting": "[3]", "result": "66% and 40%"}, {"measurement": "Population Fragmented Nuclei (%)", "setting": "[3]", "result": "16% and 35%"}, {"measurement": "Population Healthy Nuclei (%)", "setting": "[3]", "result": "72% and 42%"}, {"measurement": "Population Hoechst High Intensity Objects (%)", "setting": "[3]", "result": "1% and 6%"}, {"measurement": "Population Membrane Permeable-Phenotype (%)", "setting": "[3]", "result": "0% and 7%"}, {"measurement": "Population Mitochondria Different-Phenotype (%)", "setting": "[3]", "result": "2% and 7%"}, {"measurement": "Population Mitotic Cells (%)", "setting": "[3]", "result": "33% and 59%"}, {"measurement": "Population Normal (%)", "setting": "[3]", "result": "98% and 93%"}, {"measurement": "Population Pyknosed Nuclei (%)", "setting": "[3]", "result": "10% and 22%"}, {"measurement": "Population Tubulin-Different-Phenotype (%)", "setting": "[3]", "result": "23% and 43%"}, {"measurement": "Total Cell Count", "setting": "[3]", "result": "142 and 104"}, {"measurement": "Population Apoptotic (%)", "setting": "[4]", "result": "77% and 63%"}, {"measurement": "Population Fragmented Nuclei (%)", "setting": "[4]", "result": "24% and 37%"}, {"measurement": "Population Healthy Nuclei (%)", "setting": "[4]", "result": "64% and 43%"}, {"measurement": "Population Hoechst High Intensity Objects (%)", "setting": "[4]", "result": "6% and 1%"}, {"measurement": "Population Membrane Permeable-Phenotype (%)", "setting": "[4]", "result": "0% and 6%"}, {"measurement": "Population Mitochondria Different-Phenotype (%)", "setting": "[4]", "result": 32, "unit": "%"}, {"measurement": "Population Mitotic Cells (%)", "setting": "[4]", "result": "22% and 36%"}, {"measurement": "Population Normal (%)", "setting": "[4]", "result": "93% and 98%"}, {"measurement": "Population Pyknosed Nuclei (%)", "setting": "[4]", "result": "10% and 19%"}, {"measurement": "Population Tubulin-Different-Phenotype (%)", "setting": "[4]", "result": "75% and 86%"}, {"measurement": "Total Cell Count", "setting": "[4]", "result": "214 and 117"}, {"measurement": "Population Apoptotic (%)", "setting": "[5]", "result": "44% and 42%"}, {"measurement": "Population Fragmented Nuclei (%)", "setting": "[5]", "result": "25% and 37%"}, {"measurement": "Population Healthy Nuclei (%)", "setting": "[5]", "result": "63% and 40%"}, {"measurement": "Population Hoechst High Intensity Objects (%)", "setting": "[5]", "result": "2% and 3%"}, {"measurement": "Population Membrane Permeable-Phenotype (%)", "setting": "[5]", "result": "1% and 0%"}, {"measurement": "Population Mitochondria Different-Phenotype (%)", "setting": "[5]", "result": 2, "unit": "%"}, {"measurement": "Population Mitotic Cells (%)", "setting": "[5]", "result": "55% and 57%"}, {"measurement": "Population Normal (%)", "setting": "[5]", "result": "97% and 96%"}, {"measurement": "Population Pyknosed Nuclei (%)", "setting": "[5]", "result": "11% and 21%"}, {"measurement": "Population Tubulin-Different-Phenotype (%)", "setting": "[5]", "result": "22% and 57%"}, {"measurement": "Total Cell Count", "setting": "[5]", "result": "162 and 102"}, {"measurement": "Population Apoptotic (%)", "setting": "[6]", "result": "77% and 63%"}, {"measurement": "Population Fragmented Nuclei (%)", "setting": "[6]", "result": "22% and 33%"}, {"measurement": "Population Healthy Nuclei (%)", "setting": "[6]", "result": "68% and 57%"}, {"measurement": "Population Hoechst High Intensity Objects (%)", "setting": "[6]", "result": "7% and 5%"}, {"measurement": "Population Membrane Permeable-Phenotype (%)", "setting": "[6]", "result": "0% and 1%"}, {"measurement": "Population Mitochondria Different-Phenotype (%)", "setting": "[6]", "result": "28% and 23%"}, {"measurement": "Population Mitotic Cells (%)", "setting": "[6]", "result": "22% and 36%"}, {"measurement": "Population Normal (%)", "setting": "[6]", "result": "92% and 94%"}, {"measurement": "Population Pyknosed Nuclei (%)", "setting": "[6]", "result": 9, "unit": "%"}, {"measurement": "Population Tubulin-Different-Phenotype (%)", "setting": "[6]", "result": "77% and 85%"}, {"measurement": "Total Cell Count", "setting": "[6]", "result": "211 and 118"}]}]}
